Experimental data as given in ChEMBL document CHEMBL4229550, “An antimycobacterial pleuromutilin analogue effective against dormant bacilli” (Bioorg Med Chem, 2018).
≈ marks a conversion by molar mass, not a printed value. Calls of active or inactive are those of the source. The calls are words filed in the database; no cut-off is given here.

Columns and labels:
Staphylococcus aureus [1] = assay: Bactericidal activity against Staphylococcus aureus ATCC 25923 incubated for 24 hrs under aerobic condition by MABA; assay type: functional; conditions: ATCC 25923, 24 h
Staphylococcus aureus [2] = assay: Bactericidal activity against Staphylococcus aureus BAA 1683 incubated for 24 hrs under aerobic condition by MABA; assay type: functional; conditions: BAA 1683, 24 h
[3] = Selectivity index, ratio of IC50 for African green monkey Vero cells to MIC100 for replicating Mycobacterium tuberculosis H37Rv by MABA; assay type: toxicity; conditions: read-out: Selectivity Index
How it was run: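 Vero cells are cultured in EMEM with 10% FBS and exposed for 72 h to 0.78–200 µg/mL. Medium is switched to phenol-red-free EMEM, MTT is added, and formazan is read at 570 nm to give IC50. The selectivity index is Vero IC50 divided by the MABA MIC.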

Staphylococcus aureus [4] = assay: Antibacterial activity against Staphylococcus aureus ATCC 25923 incubated for 24 hrs under aerobic condition by MABA; assay type: functional; conditions: ATCC 25923, 24 h, read-out: MIC100
How it was run: (§1)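 Mid-log cultures at OD 0.5 were exposed to serial dilutions under aerobic conditions at 37 °C for 24 h. Resazurin was then added from a 0.08% stock for 1 h. MIC100 was the lowest concentration where the dye stayed blue (pink means growth). Absorbance was also read at 570 and 600 nm.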

Streptococcus pneumoniae [5] = assay: Antibacterial activity against Streptococcus pneumoniae ATCC 6301 incubated for 24 hrs under aerobic condition by MABA; assay type: functional; conditions: ATCC 6301, 24 h, read-out: MIC100; how it was run: as §1
[6] = tested on: Mycobacterium tuberculosis; assay: Bactericidal activity against Mycobacterium tuberculosis H37Rv at 2 times MIC measured every 24 hrs up to 12 days by time kill assay relative to control; assay type: functional
How it was run: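 Mid-log H37Rv (OD 0.5) is diluted to OD 0.25 and exposed at MIC, 2×MIC or 4×MIC. Every 24 h cultures are diluted 10- to 10,000-fold and plated on 7H10/OADC agar. Plates are incubated 15 days at 37 °C before colony counts.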

Staphylococcus aureus [7] = assay: Antibacterial activity against Staphylococcus aureus incubated for 24 hrs under aerobic condition by MABA; assay type: functional; conditions: read-out: MIC100
How it was run: (§2)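 Resazurin was then added from a 0.08% stock for 1 h. MIC100 was the lowest concentration where the dye stayed blue (pink means growth). Absorbance was also read at 570 and 600 nm.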

Enterococcus faecalis [8] = assay: Bactericidal activity against Enterococcus faecalis ATCC 19433 incubated for 24 hrs under aerobic condition by MABA; assay type: functional; conditions: ATCC 19433, 24 h
Acinetobacter baumannii [9] = assay: Antibacterial activity against Acinetobacter baumannii ATCC 19606 incubated for 24 hrs under aerobic condition by MABA; assay type: functional; conditions: ATCC 19606 = CIP 70.34 = JCM 6841, 24 h, read-out: MIC100; how it was run: as §1
Klebsiella pneumoniae [10] = assay: Antibacterial activity against Klebsiella pneumoniae ATCC 12019 incubated for 24 hrs under aerobic condition by MABA; assay type: functional; conditions: ATCC 12019, 24 h, read-out: MIC100; how it was run: as §1
Enterococcus faecalis [11] = assay: Bactericidal activity against Enterococcus faecalis ATCC 349 incubated for 24 hrs under aerobic condition by MABA; assay type: functional; conditions: ATCC 349, 24 h
Bacillus subtilis [12] = assay: Antibacterial activity against Bacillus subtilis ATCC 6051 incubated for 24 hrs under aerobic condition by MABA; assay type: functional; conditions: ATCC 6051, 24 h, read-out: MIC100; how it was run: as §1
[13] = tested on: Mycolicibacterium smegmatis; assay: Antibacterial activity against Mycobacterium smegmatis ATCC 607 incubated for 48 hrs under aerobic condition by MABA; assay type: functional; conditions: ATCC 607, 48 h, read-out: MIC100
How it was run: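 Mid-log culture at OD 0.5 was incubated with serial dilutions aerobically at 37 °C for 48 h. Resazurin was then added from a 0.08% stock for 1 h. MIC100 was the lowest concentration that stayed blue; absorbance was also read at 570/600 nm.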

Staphylococcus aureus [14] = assay: Antibacterial activity against Staphylococcus aureus BAA 44 incubated for 24 hrs under aerobic condition by MABA; assay type: functional; conditions: BAA 44, 24 h, read-out: MIC100; how it was run: as §1
Staphylococcus aureus [15] = assay: Antibacterial activity against Staphylococcus aureus BAA 1683 incubated for 24 hrs under aerobic condition by MABA; assay type: functional; conditions: BAA 1683, 24 h, read-out: MIC100; how it was run: as §1
Staphylococcus aureus [16] = assay: Bactericidal activity against Staphylococcus aureus BAA 2094 incubated for 24 hrs under aerobic condition by MABA; assay type: functional; conditions: BAA 2094, 24 h
Escherichia coli [17] = assay: Inhibition of protein translation/transcription in Escherichia coli S30 cell extract at 0.5 ug/ml using circular DNA with pBESTluc after 60 mins by luciferase reporter gene assay; assay type: functional
How it was run: (§3)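 Coupled transcription/translation used E. coli S30 extract, amino acid mix and premix, with the pBESTluc template carrying firefly luciferase under the tac promoter. Compounds were added in DMSO and reactions were started with DNA. Incubation was 60 min at 37 °C, stopped on ice, and luciferase was read after adding assay substrate.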

Enterococcus faecalis [18] = assay: Antibacterial activity against Enterococcus faecalis ATCC 349 incubated for 24 hrs under aerobic condition by MABA; assay type: functional; conditions: ATCC 349, 24 h, read-out: MIC100; how it was run: as §1
Staphylococcus aureus [19] = assay: Bactericidal activity against Staphylococcus aureus BAA 44 incubated for 24 hrs under aerobic condition by MABA; assay type: functional; conditions: BAA 44, 24 h
[20] = Metabolic stability in Sprague-Dawley rat liver microsomes at 500 ng/ml preincubated for 5 mins followed by NADPH addition […] by C-MS/MS analysis; assay type: ADME, microsome; conditions: 10 min
Bacillus subtilis [21] = assay: Bactericidal activity against Bacillus subtilis ATCC 6051 incubated for 24 hrs under aerobic condition by MABA; assay type: functional; conditions: ATCC 6051, 24 h
Escherichia coli [22] = assay: Bactericidal activity against Escherichia coli ATCC 10798 incubated for 24 hrs under aerobic condition by MABA; assay type: functional; conditions: ATCC 10798, 24 h
[23] = tested on: Mycobacterium tuberculosis; assay: Bactericidal activity against replicating Mycobacterium tuberculosis H37Rv incubated for 15 days under aerobic condition by MABA; assay type: functional; conditions: 360 h
How it was run: (§4)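 Mtb H37Rv grown in 7H9/OADC at 37 °C with shaking to OD600 0.5. The 0.5-OD culture is exposed aerobically to serial dilutions for 15 days at 37 °C. Resazurin (0.02% stock) is then added for 4 h at 37 °C with shaking.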

Escherichia coli [24] = assay: Inhibition of protein translation/transcription in Escherichia coli S30 cell extract at 0.1 ug/ml using circular DNA with pBESTluc after 60 mins by luciferase reporter gene assay; assay type: functional; how it was run: as §3
Escherichia coli [25] = assay: Antibacterial activity against Escherichia coli ATCC 10798 incubated for 24 hrs under aerobic condition by MABA; assay type: functional; conditions: ATCC 10798, 24 h, read-out: MIC100; how it was run: as §1
Vero = assay: Cytotoxicity against African green monkey Vero cells assessed as reduction in cell viability after 72 hrs by MTT assay; assay type: cell-based; conditions: Chlorocebus sabaeus
How it was run: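 Vero cells were grown in complete EMEM with 10% FBS and exposed for 72 h to 0.78–200 µg/mL. The medium was then swapped for phenol-red-free EMEM and MTT was added. Formazan absorbance was read at 570 nm to give IC50.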

Staphylococcus aureus [26] = assay: Bactericidal activity against Staphylococcus aureus incubated for 24 hrs under aerobic condition by MABA; assay type: functional
Erythrocyte = assay: Hemolytic activity in sheep erythrocytes after 2 hrs; assay type: ADME, cell-based; conditions: Ovis aries
How it was run: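 Washed heparinized sheep erythrocytes at 3% in buffer pH 7.4 were treated with 2–200 µg/mL for 2 h at 37 °C with gentle shaking. Triton X-100 (0.01–1%) was the positive control and PEG:H2O diluent the negative control. Released hemoglobin was read at OD540 and % hemolysis calculated against both controls.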

Streptococcus salivarius [27] = assay: Antibacterial activity against Streptococcus salivarius […] incubated for 24 hrs under aerobic condition by MABA; assay type: functional; conditions: read-out: MIC100; how it was run: as §2
Streptococcus pneumoniae [28] = assay: Bactericidal activity against Streptococcus pneumoniae ATCC 6301 incubated for 24 hrs under aerobic condition by MABA; assay type: functional; conditions: ATCC 6301, 24 h
Acinetobacter baumannii [29] = assay: Bactericidal activity against Acinetobacter baumannii ATCC 19606 incubated for 24 hrs under aerobic condition by MABA; assay type: functional; conditions: ATCC 19606 = CIP 70.34 = JCM 6841, 24 h
Enterococcus faecalis [30] = assay: Antibacterial activity against Enterococcus faecalis ATCC 19433 incubated for 24 hrs under aerobic condition by MABA; assay type: functional; conditions: ATCC 19433, 24 h, read-out: MIC100; how it was run: as §1
Staphylococcus aureus [31] = assay: Antibacterial activity against Staphylococcus aureus BAA 2094 incubated for 24 hrs under aerobic condition by MABA; assay type: functional; conditions: BAA 2094, 24 h, read-out: MIC100; how it was run: as §2
[32] = tested on: Mycobacterium tuberculosis; assay: Antibacterial activity against Mycobacterium tuberculosis; assay type: functional; conditions: read-out: MIC100; how it was run: as §4
Clostridioides difficile = assay: Bactericidal activity against Clostridium difficile ATCC 700057 incubated for 24 hrs […] by MABA; assay type: functional; conditions: ATCC 700057, 24 h
Klebsiella pneumoniae [33] = assay: Bactericidal activity against Klebsiella pneumoniae ATCC 12019 incubated for 24 hrs under aerobic condition by MABA; assay type: functional; conditions: ATCC 12019, 24 h
[34] = tested on: Mycolicibacterium smegmatis; assay: Bactericidal activity against Mycobacterium smegmatis ATCC 607 incubated for 48 hrs under aerobic condition by MABA; assay type: functional; conditions: ATCC 607, 48 h
Streptococcus salivarius [35] = assay: Bactericidal activity against Streptococcus salivarius ATCC 6301 incubated for 24 hrs under aerobic condition by MABA; assay type: functional; conditions: ATCC 6301, 24 h

For `C=C[C@]1(C)C[C@@H](OC(=O)CSC(C)(C)CNC(=O)[C@H](N)CC(C)C)[C@]2(C)[C@H](C)CC[C@]3(CCC(=O)[C@H]32)[C@@H](C)[C@@H]1O`, the MBC (Staphylococcus aureus [1]) was greater than 25 µg/mL, the MBC (Staphylococcus aureus [2]) was greater than 25 µg/mL and the selectivity ratio [3] was 16. For the same compound, the MIC (Staphylococcus aureus [4]) was greater than 25 µg/mL, the MIC (Streptococcus pneumoniae [5]) was 25 µg/mL (≈ 43.2 µM) and the Activity [6] was 100%. The MIC (Staphylococcus aureus [7]) was 0.4 µg/mL (≈ 0.691 µM), the MBC (Enterococcus faecalis [8]) was 25 µg/mL (≈ 43.2 µM) and the MIC (Acinetobacter baumannii [9]) was 12.5 µg/mL (≈ 21.6 µM). For the same compound, the MIC (Klebsiella pneumoniae [10]) was 25 µg/mL (≈ 43.2 µM), the MBC (Enterococcus faecalis [11]) was greater than 25 µg/mL and the MIC (Bacillus subtilis [12]) was 12.5 µg/mL (≈ 21.6 µM). The MIC [13] was 6.25 µg/mL (≈ 10.8 µM), the MIC (Staphylococcus aureus [14]) was greater than 25 µg/mL and the MIC (Staphylococcus aureus [15]) was greater than 25 µg/mL. For the same compound, the MBC (Staphylococcus aureus [16]) was greater than 25 µg/mL, the inhibition (Escherichia coli [17]) was “Active” and the MIC (Enterococcus faecalis [18]) was greater than 25 µg/mL. For the same compound, the MBC (Staphylococcus aureus [19]) was greater than 25 µg/mL, the Stability [20] was “Unstable” and the MBC (Bacillus subtilis [21]) was 25 µg/mL (≈ 43.2 µM). The MBC (Escherichia coli [22]) was greater than 25 µg/mL, the MBC [23] was 1.46 µg/mL (≈ 2.52 µM) and the inhibition (Escherichia coli [24]) was “Active”. It also gave an MIC (Escherichia coli [25]) of 12.5 µg/mL (≈ 21.6 µM), an IC50 (Vero) of 25 µg/mL (≈ 43.2 µM) and an MBC (Staphylococcus aureus [26]) of 0.8 µg/mL (≈ 1.38 µM). It also gave an IC50 (Erythrocyte) greater than 200 µM, an MIC (Streptococcus salivarius [27]) of 6.25 µg/mL (≈ 10.8 µM) and an MBC (Streptococcus pneumoniae [28]) greater than 25 µg/mL. It also gave an MBC (Acinetobacter baumannii [29]) of 25 µg/mL (≈ 43.2 µM), an MIC (Enterococcus faecalis [30]) of 12.5 µg/mL (≈ 21.6 µM) and an MIC (Staphylococcus aureus [31]) greater than 25 µg/mL. The MIC [32] was less than 6.25 µg/mL, the MBC (Clostridioides difficile) was 1.56 µg/mL (≈ 2.69 µM) and the MBC (Klebsiella pneumoniae [33]) was greater than 25 µg/mL. For the same compound, the MBC [34] was greater than 25 µg/mL and the MBC (Streptococcus salivarius [35]) was greater than 25 µg/mL.
